Results reported in ChEMBL document CHEMBL3108767, “Thioester Bonds of Thiocoraline Can Be Replaced with NMe-Amide Bridges without Affecting Its DNA-Binding Properties” (ACS Med Chem Lett, 2014).
Calls of active or inactive are those of the source. No cut-off for these calls is given here.

Legend:
[1] = Binding affinity to 3'-end [alpha32P]dATP labeled tyrT plasmid DNA (unknown origin) assessed as change in band shift at 10 to 50 uM
Summary of the method: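 tyrT DNA fragment incubated with ligand; a control lane received the solvent conditions alone. Samples were run on a native gel, and binding was scored as DNA bands that migrated more slowly than the control.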

[2] = Binding affinity to [alpha-32P]dATP labeled HexB DNA (unknown origin) at 0.1 to 500 uM by DNase 1 footprinting assay
Summary of the method: (§1)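 Each radiolabeled fragment (MS2, HexA or HexB) incubated with ligand at 14 concentrations from 500 down to 0.1 μM, then cleaved with DNase I. Gel tracks compared with GA purine markers and solvent-only DNA to find regions of attenuated cleavage as footprints.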

[3] = Binding affinity to [alpha-32P]dATP labeled MS2 DNA (unknown origin) at 0.1 to 500 uM by DNase 1 footprinting assay; summary of the method: as §1
[4] = tested on: DNA; experiment: Binding affinity to [alpha-32P]dATP labeled HexA DNA (unknown origin) at 0.1 to 500 uM by DNase 1 footprinting assay
[5] = Binding affinity to CGTACG HexB DNA (unknown origin) by DNase 1 footprinting assay
Summary of the method: (§2)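 Radiolabeled MS2, HexA or HexB DNA fragments incubated with ligand at 14 concentrations (500, 400, 300, 200, 100, 80, 60, 40, 20, 10, 5, 1, 0.5, 0.1 μM), then digested with DNase I. Products resolved on gels alongside GA purine markers and solvent-only DNA controls. C50 is the ligand concentration that reduced footprint band intensity by 50%.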

[6] = Binding affinity to ATGGAT MS2 DNA (unknown origin) by DNase 1 footprinting assay; summary of the method: as §2
[7] = Binding affinity to ACGACT MS2 DNA (unknown origin) by DNase 1 footprinting assay; summary of the method: as §2
[8] = Binding affinity to GGATAG MS2 DNA (unknown origin) by DNase 1 footprinting assay; summary of the method: as §2
[9] = Binding affinity to GACGTA MS2 DNA (unknown origin) by DNase 1 footprinting assay; summary of the method: as §2
[10] = Binding affinity to fluorophore labeled FAM-GTGCAC-dabcyl (unknown origin) assessed as change in melting temperature at 100 uM by fluorescence assay
Summary of the method: (§3)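 Duplexes made from fluorescently labeled oligonucleotides, each carrying the site of interest at its center. Melting run at 0.25 μM duplex DNA in 10 mM sodium phosphate pH 7.4 with 100 mM NaCl. Relative fluorescence was followed against temperature and normalized to the same initial value. First derivatives of the melting profiles were used to read transitions.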

[11] = Binding affinity to fluorophore labeled FAM-ACATCT-dabcyl (unknown origin) assessed as change in melting temperature at 100 uM by fluorescence assay; summary of the method: as §3
[12] = Binding affinity to fluorophore labeled FAM-ACATGT-dabcyl (unknown origin) assessed as change in melting temperature at 100 uM by fluorescence assay; summary of the method: as §3
[13] = Binding affinity to fluorophore labeled FAM-AATATT-dabcyl (unknown origin) assessed as change in melting temperature at 100 uM by fluorescence assay; summary of the method: as §3
[14] = Binding affinity to fluorophore labeled FAM-CACGTG-dabcyl (unknown origin) assessed as change in melting temperature at 100 uM by fluorescence assay; summary of the method: as §3
[15] = Binding affinity to CGCGAT HexB DNA (unknown origin) by DNase 1 footprinting assay; summary of the method: as §2
[16] = Binding affinity to CTCGAG HexB DNA (unknown origin) by DNase 1 footprinting assay; summary of the method: as §2
[17] = Binding affinity to TATATA HexB DNA (unknown origin) by DNase 1 footprinting assay; summary of the method: as §2

| SMILES | Activity [1] | Activity [2] | Activity [3] | Activity [4] | C50 [5] | C50 [6] | C50 [7] | C50 [8] | C50 [9] | ΔTm [10] | ΔTm [11] | ΔTm [12] | ΔTm [13] | ΔTm [14] | C50 [15] | C50 [16] | C50 [17] |
| --- | --- | --- | --- | --- | --- | --- | --- | --- | --- | --- | --- | --- | --- | --- | --- | --- | --- |
| CS[C@H]1SC[C@H]2C(=O)N(C)[C@@H](C(C)C)C(=O)OC[C@@H](NC(=O)c3cnc4ccccc4n3)C(=O)N[C@@H](C)C(=O)N(C)[C@@H]1C(=O)N(C)[C@@H](C(C)C)C(=O)OC[C@@H](NC(=O)c1cnc3ccccc3n1)C(=O)N[C@@H](C)C(=O)N2C | Active | Active | Active | Active | – | – | – | – | – | – | – | – | – | – | – | – | – |
| CSC[C@H]1C(=O)N(C)C[C@@H](NC(=O)c2nc3ccccc3cc2O)C(=O)NCC(=O)N(C)[C@H]2CSSC[C@@H](C(=O)N1C)N(C)C(=O)CNC(=O)[C@H](NC(=O)c1nc3ccccc3cc1O)CN(C)C(=O)[C@H](CSC)N(C)C2=O | Active | – | – | – | 13 µM | 110 µM | 102 µM | 131 µM | 95 µM | 0.7 °C | 2.2 °C | 4.5 °C | 1.4 °C | 7.6 °C | 22 µM | 17 µM | 28 µM |
| COCCOCCOCC(=O)NC[C@H]1C(=O)N(C)C[C@@H](NC(=O)c2nc3ccccc3cc2O)C(=O)NCC(=O)N(C)[C@H]2CSSC[C@@H](C(=O)N1C)N(C)C(=O)CNC(=O)[C@H](NC(=O)c1nc3ccccc3cc1O)CN(C)C(=O)[C@H](CNC(=O)COCCOCCOC)N(C)C2=O | inactive | – | – | – | – | – | – | – | – | – | – | – | – | – | – | – | – |
